Measurements: PMC7132385 (Antiviral Research, 2007)
Values after ≈ are worked out from the molar mass of the structure shown. Like-named read-outs stand apart in the source and are kept apart here.

B1: Urtica dioica agglutinin (protein, UniProt P11218 24-372, looked up)
Lectin/endochitinase 1: QRCGSQGGGGTCPALWCCSIWGWCGDSEPYCGRTCENKCWSGERSDHRCGAAVGNPPCGQDRCCSVHGWCGGGNDYCSGSKCQYRCSSSVRGPRVALSGNSTANSIGNVVVTEPLFDQMFSHRKDCPSQGFYSYHSFLVAAESFPAFGTIGDVATRKREVAAFLAHISQATSGERSDVENPHAWGLCHINTTTVTENDFCTSSDWPCAAGKKYSPRGPIQLTHNFNYGLAGQAIGEDLIQNPDLVEKDPIISFKTALWFWMSQHDNKPSCHDIVLNANSAANRIPNKGVIGNIISRAFGHDDFAVRSSSIGFYKRYCDMLGVSYGHDLKYWFDNTPSSEFQRIQMRVAA
B2: cyanovirin-N (protein, UniProt P81180 1-101, looked up)
Cyanovirin-N: LGKFSQTCYNSAIQGSVLTSTCERTNGGYNTSSIDLNSVIENVDGSLKWQPSNFIETCRNTQLAGSSELAAECKTRAQQFVSTKINLDDHIANIDGTLKYE

Tests used:
Equine arteritis virus = test: Colorimetric MTT antiviral assay, equine arteritis virus; type: cell-based; details: read-out: EC50 (50% inhibition of virus infection), Equine arteritis virus
Outline: (§1)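 100 TCID50 of virus was preincubated with graded test compound for 1 h at 37 °C, 5% CO2, added to PBS-DEAE-washed cells for 1 h, then removed, and compound was re-added at the same concentrations in DMEM with 5% FBS. MTT (0.5 mg/ml final) was added for 2 h at day 2 (FCoV 79-1683, FIPV 79-1146) or day 3 (others), then DMSO lysis and OD570. EC50 is 50% protection from CPE.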

[1] = tested on: FIPV Black TN406HP (serotype I); test: Immunoperoxidase; type: cell-based, feline coronavirus; details: read-out: EC50 (50% inhibition of virus infection), FIPV Black TN406HP (serotype I)
Outline: (§2)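 FCWF monolayers were given virus (MOI 0.5) that had been preincubated 1 h at 37 °C with test compound, for 1 h after a PBS-DEAE wash, then washed and given compound at the same concentrations. Cells were fixed in 4% formaldehyde for 15 min at 6 h post-infection (16 h for serotype I strain), permeabilised with 70% ethanol, and stained with cat FIP ascitic fluid plus HRP goat anti-cat. EC50 is 50% fewer microscopically counted infected foci than mock-treated cells.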

[2] = Cytotoxicity MTT assay, Vero cells; type: cell-based, simian; details: monkey (simian), Vero cells
Outline: (§3)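 Cells grown in DMEM with 10% FBS and antibiotics were kept with a range of test compound concentrations for 3 days at 37 °C, 5% CO2. MTT was added to 0.5 mg/ml final for 2 h at 37 °C. Medium was removed and cells were lysed in DMSO (10 min, room temperature, rocking). OD was read at 570 nm. CC50 is the concentration lowering viability of 50% of cells, ± S.D.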

[3] = Cytotoxicity MTT assay, Ederm cells; type: cell-based, equine; details: horse, equine dermis (Ederm) cells
Outline: as §3

MHV-EFLM = test: Immunoperoxidase; type: cell-based, mouse hepatitis virus; details: read-out: EC50 (50% inhibition of virus infection), MHV-EFLM
Outline: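 Murine LR7 fibroblasts expressing the MHV receptor were infected at MOI 0.5 with virus preincubated 1 h at 37 °C with test compound. After 1 h the inoculum was removed, cells were washed, and compound was re-added at the same concentrations. At 6 h cells were fixed in 4% formaldehyde and permeabilised with 70% ethanol. Immunoperoxidase staining used rabbit anti-MHV polyclonal plus HRP swine anti-rabbit. EC50 is the concentration lowering light-microscope infected-cell counts by 50% versus mock.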

Berne virus torovirus = test: Colorimetric MTT antiviral assay, Berne virus; type: cell-based, equine torovirus; details: read-out: EC50 (50% inhibition of virus infection), Berne virus torovirus
Outline: as §1

IBV Beaudette = test: Colorimetric MTT antiviral assay, IBV Beaudette; type: cell-based, infectious bronchitis virus; details: read-out: EC50 (50% inhibition of virus infection), IBV Beaudette
Outline: as §1

ST cells = test: Cytotoxicity MTT assay, ST cells; type: cell-based, porcine; details: read-out: CC50 (50% cytotoxicity), ST, 3 days, ± S.D.
Outline: as §3

[4] = tested on: porcine alveolar macrophages (PAMs); test: Cytotoxicity by EMA staining, PAMs; type: cell-based; details: read-out: CC50 (50% cytotoxicity), PAMs, 24 h, ± S.D.
[5] = Cytotoxicity MTT assay, LR7 cells; type: cell-based, mouse; details: mouse
Outline: as §3

[6] = Cytotoxicity MTT assay, FCWF cells; type: cell-based, feline; details: cat, FCWF cells
Outline: as §3

[7] = tested on: FCoV 79-1683 (serotype II); test: Immunoperoxidase; type: cell-based, feline coronavirus; details: read-out: EC50 (50% inhibition of virus infection), FCoV 79-1683 (serotype II)
Outline: as §2

[8] = tested on: FIPV-Δ3abcFL (serotype II); test: Immunoperoxidase; type: cell-based, feline coronavirus; details: read-out: EC50 (50% inhibition of virus infection), FIPV-Δ3abcFL (serotype II)
Outline: as §2

[9] = Maximum solubility of the compound; type: physicochemical
[10] = tested on: FIPV 79-1146 (serotype II); test: Colorimetric MTT antiviral assay, FIPV 79-1146; type: cell-based, feline coronavirus; details: read-out: EC50 (50% inhibition of virus infection), FIPV 79-1146 (serotype II), FCWF cells, 100 TCID50, 2 days, ± S.D.
Outline: as §1

[11] = tested on: FIPV Black TN406HP (serotype I); test: Colorimetric MTT antiviral assay, FIPV Black TN406HP; type: cell-based, feline coronavirus; details: read-out: EC50 (50% inhibition of virus infection), FIPV Black TN406HP (serotype I), FCWF cells, 100 TCID50, 3 days, ± S.D.
Outline: as §1

retroviruses = details: read-out: EC50 against retroviruses; earlier studies; ref Balzarini et al., 1992; cited from earlier work
LR7 cells = test: Cytotoxicity MTT assay, LR7 cells; type: cell-based, mouse; details: read-out: CC50 (50% cytotoxicity), LR7; MTT assay, 3 days; ± S.D.
Outline: as §3

FCWF cells = test: Cytotoxicity MTT assay, FCWF cells; type: cell-based, feline; details: read-out: CC50 (50% cytotoxicity), FCWF; MTT assay, 3 days; ± S.D.
Outline: as §3

Vero cells = test: Cytotoxicity MTT assay, Vero cells; type: cell-based, simian; details: read-out: CC50 (50% cytotoxicity), Vero; MTT assay, 3 days; ± S.D.
Outline: as §3

[12] = tested on: equine dermis (Ederm) cells; test: Cytotoxicity MTT assay, Ederm cells; type: cell-based; details: read-out: CC50 (50% cytotoxicity), Ederm; MTT assay, 3 days; ± S.D.
Outline: as §3

PRRSV Lelystad virus = test: Immunoperoxidase; type: cell-based, porcine reproductive and respiratory syndrome virus; details: IPOX assay; for PRRSV Lelystad virus infection of PAMs reduced to: at 2 μM; for EC50: read-out: EC50 (50% inhibition of virus infection), PRRSV Lelystad virus, PAMs, MOI 1, 10 h post-infection, ± S.D.
Outline: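 Primary porcine alveolar macrophages were kept in EMEM with 10% FBS at 37 °C, 5% CO2. Virus at MOI 1 was preincubated 1 h at 37 °C with test compound, then added to cells for 1 h. Cells were washed with FBS-free medium and fixed in −20 °C methanol at 10 h post-infection. Peroxidase was blocked with azide/H2O2. Staining used anti-nucleocapsid MAb P3/27 with HRP anti-mouse. Infected cells were counted by light microscopy against mock-treated cells.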

[13] = tested on: FCoV 79-1683 (serotype II); test: Colorimetric MTT antiviral assay, FCoV 79-1683; type: cell-based, feline coronavirus; details: read-out: EC50 (50% inhibition of virus infection), FCoV 79-1683 (serotype II), FCWF cells, 100 TCID50, 2 days, ± S.D.
Outline: as §1

TGEV Purdue = test: Colorimetric MTT antiviral assay, TGEV Purdue; type: cell-based, transmissible gastroenteritis virus; details: read-out: EC50 (50% inhibition of virus infection), TGEV Purdue, ST cells, 100 TCID50, 3 days, ± S.D.
Outline: as §1

[14] = MTT assay, Ederm cells, 100 TCID50, 3 days, ± S.D.
[15] = IPOX assay, FCWF cells, MOI 0.5, 16 h post-infection, ± S.D.
[16] = IPOX assay, LR7 cells, MOI 0.5, 6 h post-infection, ± S.D.
[17] = MTT assay, Vero cells, 100 TCID50, 3 days, ± S.D.
[18] = IPOX assay, FCWF cells, MOI 0.5, 6 h post-infection, ± S.D.

| Molecule | CC50 (ST cells) | CC50 [4] | EC50 [10] | EC50 [11] | CC50 (LR7 cells) | CC50 (FCWF cells) | EC50 (Equine arteritis virus; [14]) | EC50 [1, 15] | CC50 (Vero cells) | CC50 [12] | EC50 (MHV-EFLM; [16]) | EC50 (Berne virus torovirus; [14]) | PRRSV Lelystad virus infection of PAMs reduced to (PRRSV Lelystad virus) | EC50 (PRRSV Lelystad virus) | EC50 (IBV Beaudette; [17]) | EC50 [7, 18] | EC50 [13] | EC50 [8, 18] | EC50 (TGEV Purdue) | also measured |
| --- | --- | --- | --- | --- | --- | --- | --- | --- | --- | --- | --- | --- | --- | --- | --- | --- | --- | --- | --- | --- |
| CN[C@@H]1[C@H](O[C@@H]2OC[C@@H](O)[C@H](O)[C@H]2O)[C@@H](O)[C@H](O[C@H]2c3cc(C)c(C(=O)N[C@H](C)C(=O)O)c(O)c3-c3c(cc4c(c3O)C(=O)c3cc(OC)cc(O)c3C4=O)[C@@H]2O)O[C@@H]1C [PRM-A, pradimicin-A, reference compound] | 121000 ± 27600 nM | 18100 ± 6400 nM | – | – | – | – | – | – | – | – | – | – | – | – | – | – | – | – | – | EC50 (Equine arteritis virus; Equine arteritis virus, 72 h): > 120000 nM; EC50 ([1]; Alphacoronavirus 1, 16 h): 7800 ± 2000 nM; CC50 at 3 days [2]: 120000 ± 32400 nM; CC50 at 3 days [3]: > 120000 nM; EC50 (MHV-EFLM; Murine coronavirus, LR7, 6 h): 10700 ± 5800 nM; EC50 (Berne virus torovirus; Equine torovirus, 72 h): 31000 ± 24000 nM; EC50 (IBV Beaudette; Avian coronavirus, Vero, 72 h): 2900 ± 2000 nM; CC50 at 3 days [5]: > 120000 nM; CC50 at 3 days [6]: > 120000 nM; EC50 ([7]; Alphacoronavirus 1, 6 h): > 120000 nM; EC50 ([8]; Alphacoronavirus 1, 6 h): > 120000 nM; solubility [9]: 120 µM (≈ 101 µg/mL) |
| Cymbidium sp. agglutinin [CA] | – | – | 290 ± 110 nM | 130 ± 2 nM | > 4000 nM | 3300 ± 800 nM | – | – | – | – | – | – | – | – | – | – | – | – | – | EC50 (retroviruses): 3 nM |
| Hippeastrum hybrid agglutinin [HHA] | > 2000 nM | > 2000 nM | 100 ± 2 nM | 7 ± 3 nM | > 2000 nM | > 2000 nM | 130 ± 40 nM | 4 ± 2 nM | > 2000 nM | 1900 ± 300 nM | 70 ± 20 nM | 70 ± 70 nM | 40% | > 2000 nM | 0.2 ± 0.2 nM | 60 ± 20 nM | 110 ± 30 nM | 30 ± 20 nM | – | – |
| Galanthus nivalis agglutinin [GNA] | > 2000 nM | > 2000 nM | 130 ± 2 nM | 8 ± 5 nM | > 2000 nM | > 2000 nM | 180 ± 70 nM | 12 ± 6 nM | > 2000 nM | > 2000 nM | 40 ± 20 nM | 120 ± 90 nM | 40% | > 2000 nM | 0.2 ± 0.2 nM | 200 ± 60 nM | 430 ± 300 nM | 70 ± 40 nM | 4 ± 0.8 nM | – |
| B1 | 6100 ± 1000 nM | > 12000 nM | 240 ± 140 nM | 23 ± 12 nM | 9900 ± 4800 nM | 2200 ± 300 nM | 390 ± 10 nM | 20 ± 10 nM | 3400 ± 1300 nM | 9500 ± 3100 nM | 530 ± 20 nM | 250 ± 200 nM | – | 4800 ± 3200 nM | 50 ± 50 nM | 170 ± 100 nM | 110 ± 30 nM | 140 ± 50 nM | 80 ± 70 nM | – |
| B2 | – | – | – | – | > 2000 nM | 1400 ± 500 nM | – | – | – | – | – | – | – | – | – | – | – | – | – | – |
